In the EternaBench riboswitch data:

Test system: MS2 coat protein
Assay: apparent Kd, MS2 coat protein; higher = weaker binding; RNA-MaP array; tryptophan 2.4 mM where present
How it was run: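 Designs were transcribed by stalled E. coli RNA polymerase on Illumina sequencing-chip clusters. They were titrated with SNAP-549-labelled MS2 coat protein from 0.7 or 1.5 nM, doubling to 3 µM, without and then with constant ligand. Buffer: 100 mM Tris-HCl pH 7.5, 80 mM KCl, 4 mM MgCl2, BSA, DTT, yeast tRNA, Tween-20. Green signal was normalised to red-channel RNA signal and control-cluster median Fmax. Apparent Kd is the median of filtered per-cluster binding-curve fits.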

[1] = designed as: ON switch for tryptophan, no ligand
[2] = ligand present: tryptophan, designed as: ON switch for tryptophan
[3] = designed as: OFF switch for tryptophan, no ligand
[4] = ligand present: tryptophan, designed as: OFF switch for tryptophan

Row | Sequence | apparent Kd [1] [nM] | apparent Kd [2] [nM] | apparent Kd [3] [nM] | apparent Kd [4] [nM]
1 | GUCCUCAUGACGGCCGCCACUAAACAUGAGGAUCACCCAUGUAAUGAUCCAUUAAAUGAUAAUAGUAGGACCGGGUCAAAAUAAA | 477 | 669 | – | –
2 | UAUUAUCAGUCGGCCGCCACUGUCACAUGAGGAUCACCCAUGUAACUUGGGUUAUAUUUAAUAUACAGGACCGGGACAAAGGCUA | – | – | 58.6 | 115
3 | UCGGAUGCGGCGGCCGCCACUCGCGGAUAACGAUAGCUUAACAUGAGGAUCACCCAUGUGUCAUGGAGGACCGGGCCCAUACCGU | 23.4 | 20.7 | – | –
4 | UGCAUUAUACAUGGAUCACCCAUGUAGACACGAGGACCGGUACGGCCGCCACUCGGAAGAGGGAACAUGAGGAUCACCCAUGUGA | 52.5 | 51.5 | – | –
5 | UGUAUUACGAAAGUAGUACAUCGUGUUCGACGAGGACCGGUACGGCCGCCACUCGGACAUGAGGAUCACCCAUGUAGCGAAAGCU | 158 | 256 | – | –
6 | UGUCAGCGAAAGUUGACAUGUCUUACCGGUCGAGGACCGGUACGGCCGCCACUCGAUCACUCGCACAUGAGGAUCACCCAUGUCG | 12.4 | 11.7 | – | –
7 | UGUCAGCGAAAGUUGACAUGUCUUACCGGUCGAGGACCGGUACGGCCGCCACUCGAUCACUCGCACAUGAGGAUCACCCAUGUUG | 18.9 | 14.3 | – | –
8 | UGUCAGCGAAAGUUGACAUGUCUUGCUGGUCGAGGACCGGUACGGCCGCCACUCGAUCUCUCGCACAUGAGGAUCACCCAUGUUG | 12.6 | 13.4 | – | –
9 | UGUCAUGGAAACAUGACAGGUCUUACCGGUCGAGGACCGGUACGGCCGCCACUCGAUUGGUGGCACAUGAGGAUCACCCAUGUUA | 29 | 26.7 | – | –
10 | UUAGUAACGACGGCCGCCACUGAAUUUGAACAUGAGGAUCACCCAUGUAGAGAUCCUAGAAUAAACAGGACCGGGUCUGAUAAUG | – | – | 95.7 | 118
11 | UUCAGCUAGUCGGCCGCCACUACAUGAGGAUCACCCAUGUCGGUCCUCACUGCUUCGGCAGUGUGUAGGACCGGGACUAGCUGAG | – | – | 72.3 | 720
12 | UUCGUAUUGUCGGCCGCCACUGCAACAUGAGGAUCACCCAUGUAAAUUUGGGAGUAGUUAUAUUACAGGACCGGGACAAUAGUAA | – | – | 102 | 139
